Measurements: ChEMBL document CHEMBL4513216, “Probing the Open Global Health Chemical Diversity Library for Multistage-Active Starting Points for Next-Generation Antimalarials” (ACS Infect Dis, 2020)

Experiment: Toxicity liver stage against HepG2, at 10uM
Format: cell-based
Parameters: test concentration 10 uM, cell line HepG2-A16-CD81EGFP
Settings: human, HepG2-A16-CD81EGFP cells; read-out: INHIBITION
Procedure, shortened: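 Uninfected HepG2-A16-CD81EGFP cells, 3 × 10^3 per well, 1536-well, plated on prespotted compound at 10 μM final, parasite-free screening media added to match infected plates; puromycin 10 μM positive, DMSO 0.5% negative; run in parallel with 48 h PbLuc assay at 37 °C, 5% CO2; viability by CellTiter-Glo luminescence, normalized to controls.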

SMILES | cytotoxicity at 10 µM
CCC1(CC)Cc2ccccc2-c2nc(CN(C)C)nc(O)c21 | -8.95%
CCOC(=O)C1CC2(CCCCC2)N2CCC(=O)N12 (centres undefined) | 2.63%
C[C@@H](CO)NC(=O)c1ccc2nc(NS(C)(=O)=O)sc2c1 | 6.84%
CCOCC(=O)NCC(Cc1cccc(F)c1)N1CCCCC1=O (centres undefined) | -1.89%
CNC(=O)CN1CCC(c2nn(C)c(=O)n2-c2ccccc2)CC1 | -14%
COC(=O)c1sccc1S(=O)(=O)N1CCC(Oc2cnccn2)CC1 | 9.32%
COC[C@@H]1CCC[C@]12CN(S(=O)(=O)c1cccs1)CCO2 | -5.73%
O=C(Cc1ccccc1)N1CC[C@@H]2CNS(=O)(=O)[C@@H]2CC1 | -9.88%
Cn1cccc1C(=O)N1CC[C@H]2[C@@H]1CCC(=O)N2CC1CC1 | -11.1%
NC(=O)c1ccc2c(c1)nc1n2CCN(Cc2cccnc2)C1 | 10.3%
O=C(O)c1ccc2ccc(N3CCN(CC4CC4)CC3)n2c1 | 7.25%
CC(C)Cn1nc(-c2ccc(C(=O)O)cc2)cc1-c1ccc(F)cc1 | 8.88%
COc1ccc(S(=O)(=O)N2CCC[C@@H]3CN(C(=O)C4CC4)C[C@@H]32)cc1 | 14.7%
CCCN1C[C@H](NC(=O)c2ccccc2F)[C@@H](c2ccc(OC)cc2)C1 | -41.8%
N[C@@H]1CCC[C@@H](Oc2ccc(F)cc2Oc2ccccc2)[C@@H]1O | -7.39%
OC1(Cn2ccc3ncccc32)CCN(Cc2cc(F)cc(F)c2)CC1 | -5.41%
Cc1ncsc1-c1nnc(C2CCN(Cc3cccc(F)c3F)CC2)o1 | -15.8%
COCC(=O)N1CCC(c2cccc(Cc3ccc(F)cc3)n2)CC1 | 10.3%
COc1ccccc1Cc1nnc(SCCS(C)(=O)=O)o1 | 5.89%
CCC(=O)c1cccc(S(=O)(=O)NC(C)C#N)c1 (centres undefined) | 3.73%
Cc1ccc(C(=O)N2CCOCC2C(N)=O)c(F)c1 (centres undefined) | 3.72%
COc1cccc2c1CCCCN2C(=O)c1oc(C)nc1C | 3.3%

SMILES | cytotoxicity at 10 µM
c1cnnc(N2CCCC(NCc3cccc4c3OCO4)C2)c1 (centres undefined) | 2.97%
CS(=O)(=O)Cc1noc(CN(Cc2ccco2)c2ccccc2)n1 | -8.3%
Cc1occc1C(=O)NCC(=O)NCCCOc1ccc(F)cc1 | -45.1%
CC(C)n1cc(CN2CCCN(C(=O)C3(C)CCOCC3)CC2)cn1 | -48.2%
CNS(=O)(=O)c1ccc(CNC(=O)C2CCCO2)cc1 (centres undefined) | 2.45%
Cc1cc(CNCC2(O)CCOCC2)ccc1Br | -0.378%
Cn1cc(C2CN(C(=O)Cc3coc(-c4ccccc4)n3)CCO2)cn1 (centres undefined) | -12.4%
O=C(c1cccnc1O)N1CCN(Cc2ccccc2F)CC1 | 5.57%
CC(C#N)CSc1ccccc1NCC(=O)NC1CCCCC1 (centres undefined) | 9.37%
O=C(Nc1cccc(CN2CCOC2=O)c1)N1CCCC1 | -3.54%
CCCC1CCCN(C(=O)Nc2ccc(F)c(C(N)=O)c2)CC1 (centres undefined) | -2.27%
CSCCC(=O)N1CCCC1c1nnc2n1CCCCC2 (centres undefined) | -5.79%
Cc1c(C(N)=O)sc2nc(C(F)(F)F)ccc12 | -3.33%
CCc1nnc2n1CCN(C(=O)c1cnn(C)c1C1CC1)C2 | -6.93%
CC(C)S(=O)(=O)CC(=O)N(Cc1ccsc1)c1ccccc1 | -5.24%
CN1CCN(CCCN(C)S(=O)(=O)CC2CCCCC2)CC1 | -10.1%
CC(Cn1cccn1)C(=O)N1CCC(Nc2cccnn2)CC1 (centres undefined) | -9.28%
N#Cc1cccc(OCC(=O)N(Cc2ccsc2)C2CC2)c1 | -50.2%
O=C(CN1CCN(CCO)CC1)NCc1ccc(Cl)s1 | 9.3%
Cc1ccc(CNC(=O)CN(C)CC2CCN(CCO)CC2)s1 | 9.83%
Cc1c(C(=O)NS(=O)(=O)c2ccsc2)cnn1CC(C)C | 11.6%
CCC(C(=O)Nc1ccc2cn(CC)nc2c1)N1CCCC1=O (centres undefined) | -46.7%

SMILES | cytotoxicity at 10 µM
CO[C@H]1CN(C(=O)OC(C)(C)C)CC1NCc1cccn1C (some centres undefined) | -44%
COc1cccc(CSCC(=O)NCc2cccnc2)c1 | -46.3%
O=C(CC1CC1)N[C@@H]1CN(C(=O)c2cccs2)C[C@@H]2CCCO[C@@H]21 | -113%
CC(C)N1C(=O)C[C@H]2[C@@H]1CCN2C(=O)c1ccco1 | -99%
CCS(=O)(=O)NCC1Cn2nnc(-c3ccccc3)c2CO1 (centres undefined) | -75.4%
Cc1ccc2c(n1)N(CCN(C)C)CCN(C(=O)c1ccco1)C2 | -65.8%
CCOCC1CN(C(=O)Cc2ccccn2)Cc2cnn(CC)c21 (centres undefined) | -68.9%
C[C@H](O)CNc1cc(-c2ccncc2)ncn1 | -11.1%
O=C1CCc2cc(NC(=O)N3CCCN(Cc4cccs4)CC3)ccc21 | -11.1%
CN1CCC(N2CCC(CN(Cc3ccncc3)C3CCC3)CC2)CC1 | -7.19%
CCCc1nnc(NC(C)c2ccc3c(c2)OCCO3)o1 (centres undefined) | 0.965%
CCN1CC(C(=O)N2CCc3cc(C(N)=O)n(C)c3C2)CCC1=O (centres undefined) | -44.6%
COc1cccc2c1OCC(NCc1cnn(-c3ccccc3F)c1)C2 (centres undefined) | 1.68%
Cc1ccc(N2CCN(C3CCc4ccccc4C3)CC2)nn1 (centres undefined) | -0.75%
CC(C)NS(=O)(=O)c1cc(C(=O)O)cc(-c2ccccc2C#N)c1 | -3.73%
Cc1ccccc1C(C(=O)N(C)CCc1cn[nH]c1)N(C)C (centres undefined) | -5.86%
CCSc1ccc(C(=O)N2CC[C@](O)(CC)[C@H](O)C2)s1 | -7.17%
CN(C)c1nc2c(c(=O)[nH]1)Cc1ccccc1OC2 | -104%
CCOc1ccc2[nH]c(=O)c(CN(C)CCc3cn[nH]c3)cc2c1 | 25.9%
CCCN1CCN(C(=O)c2cc[nH]n2)[C@H]2CS(=O)(=O)C[C@H]21 | 2.29%
Cn1cc(C2=CCN(CCCOc3ccc(C(N)=O)cc3)CC2)cn1 | 6.39%
CC(C)c1cc(N2CCC(N(C)C)C2)n2nccc2n1 (centres undefined) | -0.869%

SMILES | cytotoxicity at 10 µM
Cn1c(=O)oc2ccc(NC(=O)N3CCOCC3)cc21 | -5.09%
CC(C)(C)c1cn(C2CCN(C(=O)c3cncnc3)CC2)nn1 | 13%
CCCC(=O)NCC1CCCN(Cc2cc(C)c(C)o2)C1 (centres undefined) | 8.82%
Cc1nc[nH]c1CNC1CC(=O)N(CCc2cccc(Cl)c2)C1 (centres undefined) | -135%
CC(C)N(C(=O)c1ccccc1-c1nc2c([nH]1)CCNC2)C(C)C | -45%
O=C1CN(Cc2cn(CC3CCCN(C4CCSCC4)C3)nn2)CCN1 (centres undefined) | -49.3%
CC(C)n1ccnc1CNC(=O)c1cccc(CCC(C)(C)O)c1 | -36.4%
CN1CCCC1CCn1ccnc1-c1nc2ccccc2[nH]1 (centres undefined) | 5.47%
COc1cccc(-c2n[nH]c3c2CN(C(=O)c2cccc(=O)[nH]2)CC3)c1 | -5.66%
Cc1ncc(CN2CCC(n3cc(-c4ccc(F)cc4)nn3)CC2)cn1 | 5.48%
Cc1cc(-c2n[nH]c3c2CN(S(=O)(=O)c2ccsc2)CC3)c(C)o1 | -15.8%
CCCN(CCOC)c1nc(C)nc2sccc12 | -134%
Oc1ccc(-c2c(-c3ccccc3)ncn2C2CCNC2)cc1 (centres undefined) | -45.3%
CC(C)c1nc(C2CCCN2Cc2ccncc2Cl)no1 (centres undefined) | -2.83%
COc1cccc2cc(CNC(=O)N3CCC(N4CCCC4)C3)oc12 (centres undefined) | -2.69%
CN(C(=O)Cc1cccs1)C1CCN(c2ccccn2)CC1 | -3.54%
CC(Oc1ccccc1)C(=O)N1CCCN(Cc2nccn2C)CC1 (centres undefined) | 0.471%
Cn1ncc2c(=O)[nH]c(CN(Cc3ccco3)C3CCCC3)nc21 | 20.8%
CC(C)N(C)S(=O)(=O)N(C)Cc1ccc2c(c1)OCO2 | -0.0868%
Cc1cc(CN(C)C2CCCN(Cc3noc(C4CC4)n3)C2)no1 (centres undefined) | -10.8%
CCc1c(C(=O)N2CCN(CC(N)=O)CC2)cnn1C(C)(C)C | -1.77%
Cn1cnc2c1CCN(Cc1nc(COc3ccc(F)cc3)no1)C2 | -7.22%

SMILES | cytotoxicity at 10 µM
COc1ccc(-c2noc(CNC(C)Cn3cccn3)n2)c(OC)c1 (centres undefined) | -0.144%
O=C(c1ccc[nH]1)N1CCCC(c2cc(C(F)(F)F)[nH]n2)C1 (centres undefined) | 2.04%
Cc1csc(CNC(=O)N(C)Cc2cnn(C)c2)n1 | -1.57%
Cc1nc(C)n(CC2CN(CCOc3ccccc3F)CCO2)n1 (centres undefined) | -1.44%
CC(C)C(NC(=O)Cn1ccc(=O)n(C)c1=O)c1ccc(F)cc1 (centres undefined) | -9.9%
Clc1ccc(OCCCN2CCN(c3cnccn3)CC2)cc1 | -8.11%
CCc1nc(CN2CCCN(C(=O)COCC3CC3)CC2)cs1 | -5.2%
CC(C)(C)CC(=O)NCCn1nc(C2CCNC2)c2cccnc21 (centres undefined) | -0.00173%
Cc1noc([C@@H]2C[C@H]3OCC[C@H]3N(Cc3sccc3C)C2)n1 | -69.1%
CCS(=O)(=O)NC[C@]12COC[C@H]1CN(Cc1ccsc1)C2 | 6.37%
CCOc1ncnc2c1CCN(C(=O)c1ccncc1F)CC2 | -76.6%
Cc1ccc(N2CCC3(CCCN3Cc3ccn(C)n3)CC2)nn1 | 11.6%
CNC(=O)COC1COC2(CCN(c3ccc(C)nn3)CC2)C1 (centres undefined) | -0.419%
Cc1cncc(C(=O)N2CC[C@@]3(C[C@H](NS(C)(=O)=O)CCO3)C2)c1 | -73.6%
COCCN1CCC2(CC1)CC(NCc1cncn1C)c1ccccc12 (centres undefined) | -8.13%
c1ccc(OCC2C[C@@H]3[C@@H](C2)OCCN3Cc2ccoc2)nc1 (some centres undefined) | -0.514%
CN1CCN(C2COC3(CCN(Cc4ccsc4)CC3)C2)CC1 (centres undefined) | -77.1%
c1coc(CN2CC[C@H]3O[C@@H](COCC4CC4)CC[C@H]32)c1 | -137%
Cc1ccc(CN2CCc3onc(C(=O)NCCN(C)C)c3C2)o1 | 5.9%
CCS(=O)(=O)NC[C@]12COC[C@H]1CN(Cc1ccncc1)C2 | 6.01%
Cc1c(C2N3CC4(C(C)C)CN2CC(C(C)C)(C3)C4=O)[nH]c(=O)[nH]c1=O (centres undefined) | 8.71%
